From PubChem
In the library only some 4% were active in any assay of this set; here they are far more common.
Yeast growth inh = reduces growth of yeast BB579 in restrictive medium | inhibition, % at 10 µM | 140,000 compounds, 0.51% hits | S. cerevisiae BB579 growth, OD615, 48 h | AID 804;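 active = inhibition above a set limit, 3 SD over the mean compound inhibition, cut at about 44% in these data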
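Material: Saccharomyces cerevisiae DeaD strain BB579, replicative lifespan model yeast; buffer or medium: CSMM-D restrictive synthetic medium containing dextrose (glucose); compound: 10 µM single dose, DMSO 0.25%; timing: 48 h compound exposure at 30 °C after 4 h preincubation; signal: turbidity as optical density at 615 nm; benchmarks: positive control amphotericin B 10 µg/mL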
MDM2 E3 inh = Mdm2 E3 ligase (human) inhibition; Q00987; cell-based MDM2 ubiquitination luciferase reporter, 2 h; 0 = plate control, 100 = twice control, blank-subtracted; signal enhancement, % at 5 µM; 210,000 compounds, 0.11% hits; AID 1230;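 active = signal enhancement of 30% or more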;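 also: luminescence tracks abundance of the self-degrading MDM2-luciferase fusion protein; higher signal means inhibition of MDM2 E3 ligase activity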
Target sequence (Q00987 whole entry, looked up, the tested form may be a part): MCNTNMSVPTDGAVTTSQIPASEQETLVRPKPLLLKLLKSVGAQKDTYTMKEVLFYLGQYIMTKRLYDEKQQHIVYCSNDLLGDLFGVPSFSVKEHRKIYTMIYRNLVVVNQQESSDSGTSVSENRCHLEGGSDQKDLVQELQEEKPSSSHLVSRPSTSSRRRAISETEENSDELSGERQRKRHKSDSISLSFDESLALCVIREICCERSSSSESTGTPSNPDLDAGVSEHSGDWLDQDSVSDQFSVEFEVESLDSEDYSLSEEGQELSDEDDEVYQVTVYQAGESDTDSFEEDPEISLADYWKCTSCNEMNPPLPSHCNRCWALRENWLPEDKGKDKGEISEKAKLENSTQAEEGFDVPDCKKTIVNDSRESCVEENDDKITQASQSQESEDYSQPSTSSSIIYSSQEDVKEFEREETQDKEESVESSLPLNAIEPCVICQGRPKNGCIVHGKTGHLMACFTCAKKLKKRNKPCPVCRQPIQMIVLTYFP
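Material: Stable MDM2–luciferase fusion reporter cells | Amount: 2000 cells seeded into each well | Dosing: One concentration, 5 µM, with 0.2% DMSO | Incubation: 4 h cell settling then 2 h compound exposure, 37 °C | Measured by: Luciferase luminescence | Read-out basis: % enhancement relative to plate controls after blank subtraction | Benchmarks: Control and blank well means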
INS promoter inh = TRM-6 insulin promoter activity inhibition; AID 1273; inhibition, % at 2 µM; 130,000 compounds, 0.9% hits; TRM-6 cells, insulin promoter-eGFP reporter, imaging; reporter expression induced with tamoxifen;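 active = inhibition above the mean plus 3 SD, with well images judged a real hit on visual review, cut at about 60% in these data, passing the limit was not always enough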
Yeast life ext = extends the lifespan of yeast. inhibition of the nicotinamide effect, % at 10 µM. S. cerevisiae growth with nicotinamide, OD615; deaD strain in restrictive glucose medium. 130,000 compounds, 0.68% hits;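 active = inhibition above a set limit, placed 3 SD over the median of all compounds, cut at about 26% in these data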
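Buffer or medium: CSMM-D glucose medium, restrictive; test system: modified budding yeast, DeaD strain; compound: single dose 10 µM compound, 0.25% DMSO; schedule: culture preincubation 4 h, compound exposure 48 h, both 30 °C; detection: optical density (absorbance) at 615 nm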
Measles CPE = protection of cells from measles virus | Measles virus-infected cells, CPE protection, absorbance | protection (pct of control), % at 4 µM | 140,000 compounds, 1.5% hits | AID 841; in the data active = protection mostly above about 24%, no sharp cut-off; inactive = mostly below about 26%
RAM network inh = yeast RAM network inhibition; S. cerevisiae dse1pr::URA3 reporter, 5-FOA growth OD615, 2 d; analog-sensitive cbk1-as2 kinase mutant strain; inhibition, % at 50 µM; 190,000 compounds, 1.8% hits; AID 868;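 active = inhibition above a set limit, 3 SD over mean compound inhibition, cut at about 8.4% in these data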;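 also: inhibition rescues growth on 5-FOA so higher OD means more RAM inhibition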
A number is an active result.

For O=C(COc1ccccc1)Nc1cccc(-c2nc3cc4ccccc4cc3[nH]2)c1 the results were Yeast growth inh inactive, MDM2 E3 inh inactive, INS promoter inh inactive, Yeast life ext inactive, Measles CPE inactive and RAM network inh inactive.
For Cc1ccc(/C=C/C(=O)NCc2ccco2)o1 the results were Yeast growth inh inactive, MDM2 E3 inh inactive, INS promoter inh inactive, Yeast life ext inactive, Measles CPE inactive and RAM network inh inactive.
Screening Cc1cc2cc3c(cc2nc1SCC(=O)N1c2ccccc2CC1C)OCO3 (stereo not given) returned Yeast growth inh inactive, MDM2 E3 inh inactive, INS promoter inh inactive, Measles CPE inactive and RAM network inh inactive.
For CCOc1ccc(/C=C/[N+](=O)[O-])c2ccccc12 the results were Yeast growth inh 56, MDM2 E3 inh inactive, INS promoter inh inactive, Yeast life ext inactive, Measles CPE inactive and RAM network inh inactive.
Screening CC(=O)Nc1ccccc1OCc1cnc(Cl)s1 returned MDM2 E3 inh inactive and RAM network inh inactive.
`NC(=O)C1(N2CCCCC2)CCN(S(=O)(=O)c2cc(Cl)ccc2Cl)CC1` gave Yeast growth inh inactive, MDM2 E3 inh inactive, Yeast life ext inactive, Measles CPE inactive and RAM network inh inactive.
Cc1ccc(C)c2c1cc(C)c1nnc(SCC(=O)c3cccs3)n12 was read as Yeast growth inh inactive, MDM2 E3 inh inactive, INS promoter inh inactive, Yeast life ext inactive, Measles CPE inactive and RAM network inh 11.
`CS(=O)(=O)Nc1ccc2c(c1)C(=O)OC2` gave Yeast growth inh inactive, MDM2 E3 inh inactive, INS promoter inh inactive, Yeast life ext inactive, Measles CPE 53 and RAM network inh inactive.
Screening O=C(C1=C[C@H](C2CC2)C[C@H](OCc2ccc(CO)cc2)O1)N1CCOCC1 returned RAM network inh inactive.
For O=C1c2ccccc2-c2nc3ccccc3nc21 the results were Yeast growth inh 85.3, MDM2 E3 inh inactive, INS promoter inh inactive, Yeast life ext inactive, Measles CPE inactive and RAM network inh inactive.
Screening CN(c1ccccc1)S(=O)(=O)c1cccc(NC(=O)Nc2ccc(Cl)cc2C#N)c1 returned Yeast growth inh inactive, MDM2 E3 inh inactive, INS promoter inh inactive, Yeast life ext inactive, Measles CPE 24.6 and RAM network inh inactive.
Screening COc1ccc(CCNC(=O)c2ccc(N(C)S(=O)(=O)c3ccc(C)cc3)cc2)cc1OC returned MDM2 E3 inh inactive, INS promoter inh inactive and RAM network inh inactive.
`CCOC(=O)c1c(NC(=O)c2cc3n(n2)C(C(F)(F)F)CC(c2cccs2)N3)sc(C)c1C` (stereo not given) gave Yeast growth inh inactive, MDM2 E3 inh inactive, Yeast life ext inactive, Measles CPE inactive and RAM network inh inactive.
CCOC(=O)c1cc(NC(=O)CCC(=O)O)ccc1N1CCCCC1 was read as MDM2 E3 inh inactive.
For CCOC(=O)C1=C(C)Nc2nc(=S)[nH]n2C1c1ccc(Cl)cc1 (stereo not given) the results were Yeast growth inh inactive, MDM2 E3 inh inactive, INS promoter inh inactive, Yeast life ext 62, Measles CPE inactive and RAM network inh inactive.
`COc1cc(NC(=O)Cc2ccccc2)ccc1NC(=O)c1ccco1` gave Yeast growth inh inactive, MDM2 E3 inh inactive, Yeast life ext inactive, Measles CPE 64.2 and RAM network inh inactive.
Screening Cc1cc([N+](=O)[O-])ccc1N=Nc1c(N)[nH]n(-c2ccccc2)c1=O returned MDM2 E3 inh inactive, INS promoter inh inactive and RAM network inh 8.6.
Screening CSc1ccccc1-c1nnc(-c2ccccc2)o1 returned Yeast growth inh inactive, MDM2 E3 inh inactive, INS promoter inh inactive, Yeast life ext inactive, Measles CPE inactive and RAM network inh inactive.
For COC(=O)[C@@H]1C[C@H]1[C@@H](NC(=O)c1ccccc1)c1ccccc1 the results were Yeast growth inh inactive, INS promoter inh inactive, Yeast life ext inactive, Measles CPE inactive and RAM network inh inactive.
For CSc1ccc(S(=O)(=O)Nc2ccc3c(c2)OCCO3)cc1 the results were Yeast growth inh inactive, MDM2 E3 inh inactive, Yeast life ext inactive, Measles CPE 42.4 and RAM network inh inactive.
COc1ccc(NCc2nc3ccccc3n2CCOc2ccccc2)cc1 was read as Yeast growth inh inactive, MDM2 E3 inh inactive, INS promoter inh inactive, Yeast life ext 55.8, Measles CPE inactive and RAM network inh inactive.
`COC(=O)c1c(NC(=O)/C=C/C(=O)O)sc(Cc2ccccc2)c1C` gave Yeast growth inh inactive, MDM2 E3 inh inactive, INS promoter inh inactive, Yeast life ext inactive, Measles CPE inactive and RAM network inh inactive.
Screening O=C1c2cccc3cccc(c23)C(=O)N1CCN1CCN(CC(O)COc2ccc3ccccc3c2)CC1 (stereo not given) returned Yeast growth inh inactive, MDM2 E3 inh inactive, INS promoter inh inactive, Yeast life ext inactive, Measles CPE 56.6 and RAM network inh inactive.
CCCNC(=S)N1CCC(NC(=O)C2CCCCC2)CC1 was read as Yeast growth inh inactive, MDM2 E3 inh inactive, INS promoter inh inactive, Yeast life ext inactive, Measles CPE inactive and RAM network inh inactive.
Screening CC(CCc1ccccc1)NC(=O)C1CCCN(c2nnc(-n3cccc3)s2)C1 (stereo not given) returned Yeast growth inh inactive, MDM2 E3 inh inactive, Yeast life ext inactive, Measles CPE 35.1 and RAM network inh inactive.
`COc1ccc(C(=O)Nc2ccc(C(=O)OCC(=O)c3ccccc3)cc2)cc1` gave Yeast growth inh inactive, MDM2 E3 inh inactive, Yeast life ext inactive, Measles CPE inactive and RAM network inh inactive.
For O=C(CCC(=O)Nc1nnc(C2CCCCC2)s1)NCC1CCCO1 (stereo not given) the results were Yeast growth inh inactive, MDM2 E3 inh inactive, INS promoter inh inactive, Yeast life ext inactive, Measles CPE 65.0 and RAM network inh inactive.
`O=C(CSc1nnc(-c2ccccn2)o1)Nc1ccccc1` gave MDM2 E3 inh inactive and RAM network inh inactive.
`O=C(CSc1nnc(-c2ccco2)n1-c1ccccc1)NCc1ccco1` gave Yeast growth inh inactive, MDM2 E3 inh inactive, INS promoter inh 81, Yeast life ext inactive, Measles CPE inactive and RAM network inh inactive.
For CC1CCCCN1S(=O)(=O)c1ccc(C(=O)Nc2ccccc2-c2nc3ccccc3[nH]2)cc1 (stereo not given) the results were Yeast growth inh inactive, INS promoter inh inactive, Yeast life ext inactive, Measles CPE inactive and RAM network inh inactive.
CCN(CC)S(=O)(=O)c1ccc(C)c(NC(=S)Nc2cccc(S(=O)(=O)N3CCCCCC3)c2)c1 was read as Yeast growth inh inactive, MDM2 E3 inh inactive, INS promoter inh inactive, Yeast life ext inactive, Measles CPE inactive and RAM network inh 9.0.
